Results: ChEMBL document CHEMBL2417390 (J Med Chem, 2013)

What was measured:
Aromatase = molecular target: T1, Aromatase (Homo sapiens, UniProt P11511); test: Inhibition of CYP19 in human placental microsomes using [1beta-3H]androstenedione as substrate by 3H2O-method; parameters: species or system Placenta
T1 sequence (P11511 whole entry): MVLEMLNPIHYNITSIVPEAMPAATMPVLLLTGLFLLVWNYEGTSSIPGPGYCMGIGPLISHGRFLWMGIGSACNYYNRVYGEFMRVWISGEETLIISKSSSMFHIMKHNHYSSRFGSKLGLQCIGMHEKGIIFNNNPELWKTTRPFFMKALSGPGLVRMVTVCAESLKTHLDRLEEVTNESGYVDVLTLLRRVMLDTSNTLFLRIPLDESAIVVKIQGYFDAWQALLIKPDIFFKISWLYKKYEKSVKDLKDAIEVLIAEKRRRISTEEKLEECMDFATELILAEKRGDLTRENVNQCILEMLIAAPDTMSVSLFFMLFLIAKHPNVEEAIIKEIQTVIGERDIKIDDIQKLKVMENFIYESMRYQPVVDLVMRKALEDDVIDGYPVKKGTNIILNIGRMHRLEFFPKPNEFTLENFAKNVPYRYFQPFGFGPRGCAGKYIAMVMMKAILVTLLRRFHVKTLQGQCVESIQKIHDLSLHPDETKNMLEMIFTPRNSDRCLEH
How it was run: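 Human placental microsomes as the aromatase source. Product formation was read by the 3H2O release method with [1β-3H]androstenedione at 500 nM as substrate.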

Cytochrome P450 3A4 = Cytochrome P450 3A4 (Homo sapiens, UniProt P08684); test: Inhibition of recombinant CYP3A4 (unknown origin) expressed in baculovirus-infected insect microsomes; assay type: ADME, Microsome
Sequence of Cytochrome P450 3A4 (P08684 whole entry): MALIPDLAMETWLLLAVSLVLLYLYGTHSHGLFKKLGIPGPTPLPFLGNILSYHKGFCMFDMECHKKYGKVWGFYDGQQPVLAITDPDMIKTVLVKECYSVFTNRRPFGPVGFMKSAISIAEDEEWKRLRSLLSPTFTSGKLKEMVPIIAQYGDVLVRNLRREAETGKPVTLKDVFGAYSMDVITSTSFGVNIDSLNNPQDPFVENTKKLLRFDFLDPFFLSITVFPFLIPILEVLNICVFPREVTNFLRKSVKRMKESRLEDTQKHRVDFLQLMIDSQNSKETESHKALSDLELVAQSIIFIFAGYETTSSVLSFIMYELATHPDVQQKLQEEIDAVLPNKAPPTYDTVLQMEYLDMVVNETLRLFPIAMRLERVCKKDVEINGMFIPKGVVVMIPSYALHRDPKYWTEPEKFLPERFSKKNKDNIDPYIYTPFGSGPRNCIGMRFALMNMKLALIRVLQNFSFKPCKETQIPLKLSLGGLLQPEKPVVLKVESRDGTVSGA
How it was run: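 Recombinant CYP3A4 in baculovirus-infected insect microsomes (Supersomes), assayed following the supplier's protocol.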

Homo sapiens = species on record: Homo sapiens; test: Selectivity factor, ratio of IC50 for human CYP11B1 to IC50 for human CYP11B2
[1] = molecular target: T2, Cytochrome P450 11B1, mitochondrial (Homo sapiens, UniProt P15538); test: Inhibition of human CYP11B1 expressed in hamster V79MZh cells using [1,2-3H]-11-deoxycorticosterone as substrate; assay type: cell-based
T2 sequence (P15538 whole entry): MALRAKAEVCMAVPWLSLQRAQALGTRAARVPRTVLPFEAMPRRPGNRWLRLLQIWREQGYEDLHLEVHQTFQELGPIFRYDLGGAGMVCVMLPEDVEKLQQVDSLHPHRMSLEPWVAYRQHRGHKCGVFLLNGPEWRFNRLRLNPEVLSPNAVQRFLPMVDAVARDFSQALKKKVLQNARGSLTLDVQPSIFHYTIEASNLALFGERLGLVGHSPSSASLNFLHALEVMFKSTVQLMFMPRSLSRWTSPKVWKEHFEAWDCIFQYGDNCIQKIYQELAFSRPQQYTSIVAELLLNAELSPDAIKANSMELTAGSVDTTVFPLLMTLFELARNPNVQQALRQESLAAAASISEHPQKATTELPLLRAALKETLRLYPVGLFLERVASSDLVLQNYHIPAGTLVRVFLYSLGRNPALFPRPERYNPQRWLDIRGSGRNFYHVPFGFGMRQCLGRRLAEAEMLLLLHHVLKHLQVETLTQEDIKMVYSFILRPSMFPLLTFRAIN

[2] = molecular target: T3, Cytochrome P450 11B2, mitochondrial (Homo sapiens, UniProt P19099); test: Inhibition of human CYP11B2 expressed in hamster V79MZh cells using [1,2-3H]-11-deoxycorticosterone as substrate; assay type: cell-based
T3 sequence (P19099 whole entry): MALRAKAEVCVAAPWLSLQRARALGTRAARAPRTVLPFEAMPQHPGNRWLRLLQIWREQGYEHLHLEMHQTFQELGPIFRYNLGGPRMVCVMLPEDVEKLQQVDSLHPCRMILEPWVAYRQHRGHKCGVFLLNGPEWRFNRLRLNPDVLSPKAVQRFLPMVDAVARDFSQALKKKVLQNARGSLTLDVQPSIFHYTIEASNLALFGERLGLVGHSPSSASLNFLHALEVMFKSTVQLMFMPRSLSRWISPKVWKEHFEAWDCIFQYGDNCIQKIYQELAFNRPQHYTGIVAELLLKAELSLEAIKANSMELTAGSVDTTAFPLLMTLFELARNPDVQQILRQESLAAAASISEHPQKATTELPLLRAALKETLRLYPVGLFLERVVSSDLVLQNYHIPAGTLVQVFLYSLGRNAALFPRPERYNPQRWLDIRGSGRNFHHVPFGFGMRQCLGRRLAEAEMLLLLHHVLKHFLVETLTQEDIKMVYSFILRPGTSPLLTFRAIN

[3] = molecular target: T4, Steroid 17-alpha-hydroxylase/17,20 lyase (Homo sapiens, UniProt P05093); test: Inhibition of human CYP17 expressed in Escherichia coli using 1,2[3H]-progesterone as substrate in presence of NADPH
T4 sequence (P05093 whole entry): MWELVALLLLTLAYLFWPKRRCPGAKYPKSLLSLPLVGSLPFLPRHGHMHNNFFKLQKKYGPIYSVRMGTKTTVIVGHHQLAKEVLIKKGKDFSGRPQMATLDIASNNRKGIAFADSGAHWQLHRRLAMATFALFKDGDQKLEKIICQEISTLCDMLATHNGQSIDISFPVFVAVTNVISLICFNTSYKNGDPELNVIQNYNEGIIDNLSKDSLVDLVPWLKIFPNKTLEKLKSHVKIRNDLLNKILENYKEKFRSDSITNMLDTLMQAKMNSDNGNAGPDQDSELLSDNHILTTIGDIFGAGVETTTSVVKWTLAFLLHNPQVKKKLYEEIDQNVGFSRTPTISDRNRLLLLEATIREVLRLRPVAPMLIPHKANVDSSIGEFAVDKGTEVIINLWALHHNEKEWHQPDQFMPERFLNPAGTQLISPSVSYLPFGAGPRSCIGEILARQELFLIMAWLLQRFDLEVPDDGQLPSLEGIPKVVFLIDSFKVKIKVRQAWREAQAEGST
How it was run: (§1)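 Human CYP17 was recombinantly expressed in E. coli. The substrate was progesterone at 25 µM, with NADPH as cofactor.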

[4] = molecular target: T4, Steroid 17-alpha-hydroxylase/17,20 lyase; test: Inhibition of human CYP17; how it was run: as §1
[5] = molecular target: T3, Cytochrome P450 11B2, mitochondrial; test: Inhibition of human CYP11B2
[6] = molecular target: T4, Steroid 17-alpha-hydroxylase/17,20 lyase; test: Inhibition of human CYP17 expressed in Escherichia coli using 1,2[3H]-progesterone as substrate at 2000 nM in presence of NADPH relative to control; conditions: read-out: INH

IC50 (Aromatase) [nM] | IC50 (Cytochrome P450 3A4) [nM] | Ratio IC50 (Homo sapiens) | IC50 [1] [nM] | IC50 [2] [nM] | IC50 [3] [nM] | IC50 [4] [nM] | IC50 [5] [nM] | inhibition at 2 µM [6] [%] | Structure (SMILES)
> 2000 | 5050 | 104 | 2820 | 27 | 16 | – | – | – | Oc1cncc(-c2ccc3ccc(O)cc3c2Cl)c1
> 2000 | – | – | – | – | – | 721 | 68 | – | COc1ccc2ccc(-c3cccnc3)cc2c1
> 2000 | > 10000 | 7 | 362 | 54 | 294 | – | – | – | COc1ccc2ccc(-c3cncc4ccccc34)c(Cl)c2c1
– | – | – | – | – | – | – | – | < 5 | N#Cc1ccc(C2CCCc3cncn32)cc1 (stereo not drawn) [FADROZOLE]
> 2000 | 1260 | 39 | 1160 | 30 | 523 | – | – | – | Oc1ccc2ccc(-c3cccnc3)c(F)c2c1
> 2000 | > 10000 | 19 | 447 | 24 | 94 | – | – | – | COc1cncc(-c2ccc3ccc(OC)cc3c2Cl)c1
> 2000 | 3560 | 94 | – | – | – | – | – | – | COc1ccc2ccc(-c3cccnc3)c(Cl)c2c1
– | – | – | – | – | – | 3000 | – | – | c1cncc(-c2ccc3ccccc3c2)c1
> 2000 | 4200 | 16 | 245 | 15 | 185 | – | – | – | COc1cncc(-c2ccc3ccc(O)cc3c2Cl)c1
> 2000 | 1740 | 4 | 238 | 66 | 1030 | – | – | – | Oc1ccc2ccc(-c3cncc4ccccc34)c(Cl)c2c1
> 2000 | 6720 | 546 | 7100 | 13 | 11 | – | – | – | COc1ccc2ccc(-c3cncc(O)c3)c(Cl)c2c1
> 2000 | 2150 | 110 | 2430 | 22 | 1520 | – | – | – | Oc1ccc2ccc(-c3cncnc3)c(Cl)c2c1
> 2000 | 1010 | 104 | 2930 | 28 | 147 | – | – | – | COc1ccc2ccc(-c3cccnc3)c(Cl)c2c1F
> 2000 | 3580 | 15 | 450 | 33 | 525 | – | – | – | Oc1ccc2ccc(-c3cncc(F)c3)c(Cl)c2c1
> 2000 | > 10000 | 95 | 1610 | 17 | 106 | – | – | – | COc1ccc2ccc(-c3cccnc3)c(F)c2c1
> 2000 | 1760 | 9 | 235 | 26 | 64 | – | – | – | Oc1ccc2ccc(-c3cccnc3)c(Cl)c2c1
> 2000 | > 10000 | 9 | 224 | 25 | 375 | – | – | – | Oc1ccc2ccc(-c3cccnc3)c(Cl)c2c1F
> 2000 | > 10000 | 170 | 12300 | 72 | 632 | – | – | – | COc1ccc2ccc(-c3cncnc3)c(Cl)c2c1
> 2000 | > 10000 | 37 | 1410 | 38 | 454 | – | – | – | COc1ccc2ccc(-c3cncc(F)c3)c(Cl)c2c1
